# Reference: ChEMBL document CHEMBL3046864, “Synthesis and antifungal activity of a series of N-substituted [2-(2,4-dichlorophenyl)-3-(1,2,4-triazol-1-yl)]propylamines” (J Agric Food Chem, 2007)
# Calls of active or inactive are those of the source. No cut-off for these calls is given here.
# Experiments:
# Cercospora beticola = test: Fungicidal activity against Cercospora beticola assessed as inhibition of radial growth; type: functional, organism-based
# In short: (§1)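 Strains from the IPV collection were maintained on potato dextrose agar. Radial growth on PDA was measured at 100–0.1 mg L-1. % inhibition was taken from the mean difference between treated and control cultures relative to control. % inhibition was plotted on a probit scale against dose to give EC50.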
# Ustilago maydis = test: Fungicidal activity against Ustilago maydis ATCC 14826 assessed as inhibition of fungal cell count; type: functional, organism-based; conditions: Mycosarcoma maydis
# In short: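 U. maydis ATCC 14826 broth cultures were grown in Coursen and Sisler broth with compound. Growth was estimated by sporidial cell count at the end of treatment and expressed as % inhibition versus the untreated control.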
# Fusarium graminearum = test: Fungicidal activity against Fusarium graminearum assessed as inhibition of radial growth; type: functional, organism-based
# In short: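 The Fusarium isolate came from the IPV collection and was kept on PDA. Radial growth was measured on PDA plates at 100–0.1 mg L-1. Percentage inhibition was taken from the mean difference between treated and control cultures. EC50 came from a probit plot of percentage inhibition against dose.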
# Oculimacula yallundae = test: Fungicidal activity against Oculimacula yallundae assessed as inhibition of radial growth; type: functional, organism-based; in short: as §1
# Pyrenophora teres = test: Fungicidal activity against Pyrenophora teres assessed as inhibition of radial growth; type: functional, organism-based; in short: as §1
# Botrytis cinerea = test: Fungicidal activity against Botryotinia fuckeliana assessed as inhibition of radial growth; type: functional, organism-based; in short: as §1
# Puccinia recondita = test: Antifungal activity against Puccinia recondita infected 125 ug/mL compound […] assessed as inhibition of wheat brown rust disease measured after 10 days post fungal inoculation; type: functional
# Blumeria graminis = test: Antifungal activity against Blumeria graminis f. sp. tritici infected in 125 ug/mL […] assessed as inhibition of wheat powdery mildew disease measured after 10 days post fungal inoculation; type: functional
# Phytophthora infestans = test: Antifungal activity against Phytophthora infestans infected 125 ug/mL compound pre-treated six-leaves stage tomato plant seedlings assessed as inhibition of disease measured after 7 days post fungal inoculation; type: functional
# In short: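 Preventive application before inoculation. Tomato plants were sprayed with a P. infestans zoosporangia suspension (5 × 10^4 mL-1). Plants were held 24 h at 20 ± 1 °C and 100% RH, then moved to a greenhouse at 23 ± 1 °C and 70 ± 10% RH. Diseased leaf area was scored 7 days after inoculation against nontreated plants to give percentage disease inhibition.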
# [1] = target: T1, Squalene monooxygenase (Mycosarcoma maydis) (UniProt A0A0D1C8X8); test: Inhibition of squalene epoxidase in Ustilago maydis ATCC 14826 assessed as effect on squalene level at 0.01 to 100 mg/L measured after 18 hr post compound treatment
# T1 sequence (whole entry): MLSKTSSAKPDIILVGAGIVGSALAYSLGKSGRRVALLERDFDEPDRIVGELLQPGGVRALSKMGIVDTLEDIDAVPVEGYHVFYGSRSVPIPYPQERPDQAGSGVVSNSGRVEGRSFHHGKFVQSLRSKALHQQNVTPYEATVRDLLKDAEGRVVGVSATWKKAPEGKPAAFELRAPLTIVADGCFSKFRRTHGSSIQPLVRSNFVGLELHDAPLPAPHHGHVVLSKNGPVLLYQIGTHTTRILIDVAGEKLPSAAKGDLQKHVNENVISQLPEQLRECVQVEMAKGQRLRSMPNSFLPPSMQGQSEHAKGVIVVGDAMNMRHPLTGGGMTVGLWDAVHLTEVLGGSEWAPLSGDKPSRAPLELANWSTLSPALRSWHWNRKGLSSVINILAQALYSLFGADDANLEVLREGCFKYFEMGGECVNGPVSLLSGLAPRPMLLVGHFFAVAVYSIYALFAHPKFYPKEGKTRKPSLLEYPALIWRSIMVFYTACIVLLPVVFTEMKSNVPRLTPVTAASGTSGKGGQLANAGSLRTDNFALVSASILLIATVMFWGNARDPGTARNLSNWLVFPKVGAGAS
# In short: (§2)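 U. maydis was grown in Coursen and Sisler broth with compound at 0.01–100 mg L-1 for 18 h. Sporidia were harvested by centrifugation, spiked with dihydrocholesterol as a known-amount standard, and saponified in 20% KOH in 60% ethanol for 1 h at 90 °C. The unsaponifiable fraction, including squalene and 14-methyl sterols, was analysed by capillary GC-FID and GC-MS.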
# [2] = target: T2, Lanosterol 14-alpha demethylase (Mycosarcoma maydis) (UniProt P49602); test: Inhibition of 14alpha-demethylase in Ustilago maydis ATCC 14826 assessed as increase in 14-methyl sterols levels at 0.01 to 100 mg/L measured after 18 hr post compound treatment; in short: as §2
# T2 sequence (whole entry): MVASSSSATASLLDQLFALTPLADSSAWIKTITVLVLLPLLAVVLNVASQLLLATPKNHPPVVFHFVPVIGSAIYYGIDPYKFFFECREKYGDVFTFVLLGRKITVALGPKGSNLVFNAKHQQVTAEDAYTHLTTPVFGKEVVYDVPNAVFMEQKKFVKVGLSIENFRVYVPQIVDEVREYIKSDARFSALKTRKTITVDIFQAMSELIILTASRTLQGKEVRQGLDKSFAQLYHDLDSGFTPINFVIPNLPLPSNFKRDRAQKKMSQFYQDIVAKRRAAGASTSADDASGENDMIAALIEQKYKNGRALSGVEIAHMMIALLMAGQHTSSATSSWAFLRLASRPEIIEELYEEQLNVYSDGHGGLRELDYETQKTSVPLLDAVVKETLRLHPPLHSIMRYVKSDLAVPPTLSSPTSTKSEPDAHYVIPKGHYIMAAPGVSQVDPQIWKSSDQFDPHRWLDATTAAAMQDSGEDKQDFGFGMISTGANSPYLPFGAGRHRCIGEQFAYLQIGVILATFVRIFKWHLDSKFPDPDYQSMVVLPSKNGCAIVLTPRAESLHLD
Structure (SMILES),EC50 (Cercospora beticola) [µg/mL],EC50 (Ustilago maydis) [µg/mL],EC50 (Fusarium graminearum) [µg/mL],EC50 (Oculimacula yallundae) [µg/mL],EC50 (Pyrenophora teres) [µg/mL],EC50 (Botrytis cinerea) [µg/mL],inhibition (INH) (Puccinia recondita) [%],inhibition (INH) (Blumeria graminis) [%],inhibition (INH) (Phytophthora infestans) [%],inhibition [1],inhibition [2]
CN(C)CC(Cn1cncn1)c1ccc(Cl)cc1Cl (centres undefined),8,2.5,> 100,6.5,42,75,,,,,
CC(=O)NCC(Cn1cncn1)c1ccc(Cl)cc1Cl (centres undefined),> 100,60,> 100,> 100,> 100,> 100,,,,,
C=CCN(CC(Cn1cncn1)c1ccc(Cl)cc1Cl)C1CC1 (centres undefined),0.2,0.01,55,0.8,3.2,4.4,,,,,
Clc1ccc(C(CN(C2CC2)C2CC2)Cn2cncn2)c(Cl)c1 (centres undefined),0.4,0.02,55,1.2,5.5,7.5,10,60,0,,
Clc1ccc(C(CN(Cc2ccccc2)Cc2ccccc2)Cn2cncn2)c(Cl)c1 (centres undefined),4,0.09,> 100,17,1.9,6,,,,,
C=CCNCC(Cn1cncn1)c1ccc(Cl)cc1Cl (centres undefined),31.7,19.9,> 100,91.3,> 100,> 100,,,,,
C#CCN(CC#C)CC(Cn1cncn1)c1ccc(Cl)cc1Cl (centres undefined),1.1,0.14,9,2.8,2.1,4.9,15,35,0,,
Clc1ccc(C(CNC/C=C/c2ccccc2)Cn2cncn2)c(Cl)c1 (centres undefined),2.4,1.4,26,7.5,12,42,20,25,0,,
NCC(Cn1cncn1)c1ccc(Cl)cc1Cl (centres undefined),> 100,70.3,> 100,> 100,> 100,> 100,,,,,
Clc1ccc(C(CNCc2ccccc2)Cn2cncn2)c(Cl)c1 (centres undefined),2.7,11.3,> 100,23.4,30.3,> 100,,,,,
C=CCN(CC=C)CC(Cn1cncn1)c1ccc(Cl)cc1Cl (centres undefined),2.6,0.22,> 100,3.6,6.5,10,25,30,0,inactive,Active
C/C=C/C(=O)NCC(Cn1cncn1)c1ccc(Cl)cc1Cl (centres undefined),60.5,20.7,> 100,> 100,> 100,> 100,,,,,
CC(C)(C)c1ccc(CN(Cc2ccc(C(C)(C)C)cc2)CC(Cn2cncn2)c2ccc(Cl)cc2Cl)cc1 (centres undefined),7,9,> 100,> 100,> 100,> 100,,,,,
Clc1ccc(C(CN(C/C=C/c2ccccc2)C/C=C/c2ccccc2)Cn2cncn2)c(Cl)c1 (centres undefined),12.5,0.65,> 100,> 100,6,> 100,,,,,
O=C(NCC(Cn1cncn1)c1ccc(Cl)cc1Cl)c1ccccc1 (centres undefined),2.5,1.9,> 100,80.3,11.5,100,,,,,
C#CCNCC(Cn1cncn1)c1ccc(Cl)cc1Cl (centres undefined),4,1.3,> 100,11,38,38,,,,,
FC(F)C(F)(F)OCC(Cn1cncn1)c1ccc(Cl)cc1Cl (centres undefined) [TETRACONAZOLE],,,,,,0.04,100,100,0,,
